Reference: ChEMBL document CHEMBL3751842, “Novel triazolothiadiazines act as potent anticancer agents in liver cancer cells through Akt and ASK-1 proteins” (Bioorg Med Chem, 2016)
The source made the active and inactive calls. The rule behind the calls is not given here.

What was measured:
Huh-7 [1] = assay: Induction of oxidative stress in human HuH7 cells assessed as ROS accumulation at 10 uM after 48 hrs by flow cytometry analysis; format: functional, cell-based
Method in brief: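 Huh7 and Mahlavu cells were treated after 24 h with 10 µM compound or DMSO for 48 h. Cells were then trypsinized and processed with a MUSE oxidative stress kit for flow cytometric counting of ROS-positive cells. Cells grown in selenium-deficient serum-free medium served as the positive control.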

[2] = target: RAC-alpha serine/threonine-protein kinase (Homo sapiens) (UniProt P31749); assay: Inhibition of Akt phosphorylation in human Mahlavu cells after 24 to 48 hrs by Western blot analysis; format: cell-based
Method in brief: (§1)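 Cells were exposed to compound or DMSO control for 24 or 48 h. Lysates were loaded at […] protein per lane and immunoblotted with antibodies diluted 1:100 to 1:500 in 5% BSA-TBS-T. Targets were p-Akt (Ser473), Akt, p-GSK3-α/β (Ser21/9), GSK3-α/β, SAPK/JNK, p-SAPK/JNK (Thr183/Tyr185), PARP, p-β-catenin, β-catenin, cyclin D1, p-ASK1 (S83) and p-ASK1 (S966). Actin served as the loading control.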

Huh-7 [3] = assay: Induction of apoptosis in human HuH7 cells assessed as nuclear condensation at 10 uM after 48 hrs by Hoechst 33258 staining-based immunofluorescence microscopy; format: functional, cell-based
Method in brief: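 Cells on coverslips were incubated overnight, then treated with 10 µM compound or DMSO for 48 h. They were washed in ice-cold PBS, fixed in cold methanol for 10 min, and stained with 1 µg/mL Hoechst 33258 for 5 min in the dark. Nuclei were examined by fluorescence microscopy with a 40x objective.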

[4] = Cytotoxicity against human HCT116 cells assessed as growth inhibition after 72 hrs by sulforhodamine B assay; format: functional, cell-based, HCT-116; conditions: Homo sapiens, HCT-116, 72 h; read-out: IC50
Method in brief: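 Cells were grown at 37°C, 5% CO2 in DMEM with 10% FBS. They were seeded at 1000–3000 cells/well, grown 24 h, then exposed to compound at 2.5–40 µM for 72 h. Cells were fixed in 10% TCA for 1 h at 4°C, stained with 0.4% SRB in 1% acetic acid for 10 min, and the dye solubilized in 10 mM Tris. Absorbance was read at 515 nm; runs were in triplicate; IC50 was calculated, with fits of R2 0.8–1 accepted.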

[5] = target: T1, Catenin beta-1 (Homo sapiens) (UniProt P35222); assay: Induction of beta-catenin phosphorylation in human HuH7 cells after 24 to 48 hrs by Western blot analysis; format: cell-based; conditions: Huh-7; method in brief: as §1
T1 sequence (whole entry): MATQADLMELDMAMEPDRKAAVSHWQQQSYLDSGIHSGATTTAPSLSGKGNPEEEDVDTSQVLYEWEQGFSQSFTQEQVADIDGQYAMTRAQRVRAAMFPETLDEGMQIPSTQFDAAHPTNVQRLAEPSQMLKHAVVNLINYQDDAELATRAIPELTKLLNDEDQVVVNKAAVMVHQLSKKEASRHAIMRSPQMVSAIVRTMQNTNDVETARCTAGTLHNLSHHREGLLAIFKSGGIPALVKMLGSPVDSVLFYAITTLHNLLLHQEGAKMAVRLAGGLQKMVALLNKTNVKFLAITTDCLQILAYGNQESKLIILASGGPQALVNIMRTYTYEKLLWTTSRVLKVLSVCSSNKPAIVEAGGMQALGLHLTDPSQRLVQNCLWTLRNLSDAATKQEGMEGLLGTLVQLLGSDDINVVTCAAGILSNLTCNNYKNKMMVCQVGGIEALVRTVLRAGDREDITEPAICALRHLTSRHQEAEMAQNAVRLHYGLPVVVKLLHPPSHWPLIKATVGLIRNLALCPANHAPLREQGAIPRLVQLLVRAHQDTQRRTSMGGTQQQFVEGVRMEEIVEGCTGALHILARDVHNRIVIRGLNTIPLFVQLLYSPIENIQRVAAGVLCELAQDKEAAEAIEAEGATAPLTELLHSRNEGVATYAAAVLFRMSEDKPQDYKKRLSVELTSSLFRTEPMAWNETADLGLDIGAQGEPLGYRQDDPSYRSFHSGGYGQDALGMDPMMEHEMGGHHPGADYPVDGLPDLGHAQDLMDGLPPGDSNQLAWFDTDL

[6] = target: T1, Catenin beta-1 (Homo sapiens); assay: Induction of beta-catenin phosphorylation in human Mahlavu cells after 24 to 48 hrs by Western blot analysis; format: cell-based; method in brief: as §1
Mahlavu = assay: Induction of apoptosis in human Mahlavu cells assessed as PARP cleavage after 24 to 48 hrs by Western blot analysis; format: functional, cell-based; method in brief: as §1

Sequence of RAC-alpha serine/threonine-protein kinase (Homo sapiens) (P31749 whole entry): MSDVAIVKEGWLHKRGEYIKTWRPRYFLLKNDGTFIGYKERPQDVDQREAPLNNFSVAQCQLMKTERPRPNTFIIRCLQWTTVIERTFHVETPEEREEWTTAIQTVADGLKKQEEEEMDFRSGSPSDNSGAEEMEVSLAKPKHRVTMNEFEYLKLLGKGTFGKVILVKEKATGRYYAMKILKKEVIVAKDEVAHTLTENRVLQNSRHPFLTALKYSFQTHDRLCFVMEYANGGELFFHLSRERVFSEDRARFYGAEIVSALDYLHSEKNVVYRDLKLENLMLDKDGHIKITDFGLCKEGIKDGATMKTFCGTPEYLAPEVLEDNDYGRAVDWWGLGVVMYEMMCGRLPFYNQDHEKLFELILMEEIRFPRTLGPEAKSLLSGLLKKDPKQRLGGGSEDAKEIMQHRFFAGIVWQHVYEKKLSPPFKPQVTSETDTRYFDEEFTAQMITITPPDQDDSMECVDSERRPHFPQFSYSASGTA

Compound	Activity (Huh-7 [1])	inhibition [2]	Activity (Huh-7 [3])	IC50 [4] [µM]	Activity [5]	Activity [6]	Activity (Mahlavu)
Cc1ccc(C2=Nn3c(nnc3C(C)c3ccc(CC(C)C)cc3)SC2)cc1 (centres undefined)	Active	Active	Active	4	Active	Active	Active
COc1ccc(C2=Nn3c(nnc3C(C)c3ccc(CC(C)C)cc3)SC2)cc1 (centres undefined)	Active	Active	Active	4.2	Active	Active	Active
